ChEMBL document CHEMBL1147085, “Metabolism and pharmacokinetics of a novel Src kinase inhibitor TG100435 ([7-(2,6-dichloro-phenyl)-5-methyl-benzo[1,2,4]triazin-3-yl]-[4-(2-pyrrolidin-1-yl-ethoxy)-phenyl]-amine) and its active N-oxide metabolite TG100855 …” (Drug Metab Dispos, 2007)

What was measured:
[1] = AUC (0 to last) in Sprague-Dawley rat at 25 mg/kg, po; format: ADME, organism-based; parameters: time 0 - last, dose 25 mg/kg, route oral; conditions: plasma
[2] = AUC (0 to last) in Beagle dog at 25 mg/kg, po; format: ADME, organism-based, Canis lupus familiaris; parameters: dose 25 mg/kg, route oral, time 0 - last; conditions: plasma
[3] = AUC (0 to infinity) in BALB/c mouse at 40 mg/kg, po; format: ADME, organism-based; parameters: time infinity, dose 40 mg/kg, route oral; conditions: plasma
How it was run: (§1)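 Male BALB/c mice (~25 g); fasted overnight for single p.o. dosing, not fasted for i.v. or i.p. dosing. Composite blood sampling, n=3 per time point: 5, 15, 30 min, 1, 3, 6, 24, 48 hr after i.v. dose; 0.5, 1, 3, 5, 8, 24, 30, 48 hr after p.o. or i.p. dose. Heparinized plasma, both parent and N-oxide measured by LC/MS/MS (MRM 494.2/98.1 and 510.2/98.1); non-compartmental analysis, AUC by linear trapezoidal rule.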

[4] = AUC (0 to infinity) in Sprague-Dawley rat at 5 mg/kg, iv; format: ADME, organism-based; parameters: time infinity, dose 5 mg/kg, route intravenous; conditions: plasma
[5] = Clearance in Sprague-Dawley rat at 5 mg/kg, iv; format: ADME, organism-based; parameters: dose 5 mg/kg, route intravenous; conditions: in vivo
[6] = Clearance in Beagle dog at 5 mg/kg, iv; format: ADME, organism-based, Canis lupus familiaris; parameters: dose 5 mg/kg, route intravenous; conditions: in vivo
[7] = Half life in BALB/c mouse at 5 mg/kg, iv; format: ADME, organism-based; parameters: dose 5 mg/kg, route intravenous; conditions: in vivo; how it was run: as §1
[8] = Half life in Beagle dog at 5 mg/kg, iv; format: ADME, organism-based, Canis lupus familiaris; parameters: dose 5 mg/kg, route intravenous; conditions: in vivo
[9] = AUC (0 to infinity) in Beagle dog at 5 mg/kg, iv; format: ADME, organism-based, Canis lupus familiaris; parameters: time infinity, dose 5 mg/kg, route intravenous; conditions: plasma
[10] = Bioavailability in Beagle dog at 25 mg/kg, po; format: ADME, organism-based, Canis lupus familiaris; conditions: in vivo
[11] = Cmax in BALB/c mouse at 25 mg/kg, po; format: ADME, organism-based; parameters: dose 25 mg/kg, route oral; conditions: in vivo; how it was run: as §1
[12] = Drug level in Beagle dog plasma at 5 mg/kg, iv; format: ADME, organism-based, Canis lupus familiaris; parameters: dose 5 mg/kg, route intravenous
[13] = AUC (0 to infinity) in Sprague-Dawley rat at 25 mg/kg, po; format: ADME, organism-based; parameters: time infinity, dose 25 mg/kg, route oral; conditions: plasma
[14] = Volume of distribution in Beagle dog at 5 mg/kg, iv; format: ADME, organism-based, Canis lupus familiaris; parameters: dose 5 mg/kg, route intravenous; conditions: in vivo
[15] = AUC (0 to infinity) in Beagle dog at 25 mg/kg, po; format: ADME, organism-based, Canis lupus familiaris; parameters: time infinity, dose 25 mg/kg, route oral; conditions: plasma
[16] = Drug level in Sprague-Dawley rat plasma at 5 mg/kg, iv; format: ADME, organism-based; parameters: dose 5 mg/kg, route intravenous
[17] = AUC (0 to last) in BALB/c mouse at 25 mg/kg, po; format: ADME, organism-based; parameters: time 0 - last, dose 25 mg/kg, route oral; conditions: plasma; how it was run: as §1
[18] = Volume of distribution in BALB/c mouse at 5 mg/kg, iv; format: ADME, organism-based; parameters: dose 5 mg/kg, route intravenous; conditions: in vivo
[19] = Clearance in BALB/c mouse at 5 mg/kg, iv; format: ADME, organism-based; parameters: dose 5 mg/kg, route intravenous; conditions: in vivo; how it was run: as §1
[20] = Volume of distribution in Sprague-Dawley rat at 5 mg/kg, iv; format: ADME, organism-based; parameters: dose 5 mg/kg, route intravenous; conditions: in vivo
[21] = Bioavailability in Sprague-Dawley rat at 25 mg/kg, po; format: ADME, organism-based; conditions: in vivo
[22] = Tmax in Sprague-Dawley rat at 25 mg/kg, po; format: ADME, organism-based; parameters: dose 25 mg/kg, route oral; conditions: in vivo
[23] = Drug level in BALB/c mouse plasma at 5 mg/kg, iv; format: ADME, organism-based; parameters: dose 5 mg/kg, route intravenous; how it was run: as §1
[24] = AUC (0 to infinity) in BALB/c mouse at 5 mg/kg, iv; format: ADME, organism-based; parameters: time infinity, dose 5 mg/kg, route intravenous; conditions: plasma; how it was run: as §1
Canis familiaris = test: Bioavailability in Beagle dog assessed as AUC of ([7-(2,6-Dichloro-phenyl)-5-methyl-benzo[1,2,4]triazin-3-yl]-{4-[2-(1-pyrrolidin-1-yl-ethoxy)-phenyl]-amine) at 25 mg/kg, po; format: ADME, organism-based, Canis lupus familiaris; conditions: in vivo
[25] = AUC (0 to infinity) in BALB/c mouse at 25 mg/kg, po; format: ADME, organism-based; parameters: time infinity, dose 25 mg/kg, route oral; conditions: plasma; how it was run: as §1
[26] = AUC (0 to infinity) in Sprague-Dawley rat at 30 mg/kg, po; format: ADME, organism-based; parameters: time infinity, dose 30 mg/kg, route oral; conditions: plasma
[27] = Half life in Sprague-Dawley rat at 5 mg/kg, iv; format: ADME, organism-based; parameters: dose 5 mg/kg, route intravenous; conditions: in vivo
[28] = Cmax in Beagle dog at 25 mg/kg, po; format: ADME, organism-based, Canis lupus familiaris; parameters: dose 25 mg/kg, route oral; conditions: in vivo

Structure (SMILES): Cc1cc(-c2c(Cl)cccc2Cl)cc2nnc(Nc3ccc(OCCN4CCCC4)cc3)nc12
- AUC(0-t) [1]: 7980 ng·h/mL
- AUC(0-t) [2]: 2540 ng·h/mL
- AUC(0-inf) [3]: 35100 ng·h/mL
- AUC(0-inf) [4]: 7030 ng·h/mL
- clearance [5]: 12.7 mL/min/kg
- clearance [6]: 14.5 mL/min/kg
- half-life [7]: 324 min
- half-life [8]: 906 min
- AUC(0-inf) [9]: 5800 ng·h/mL
- bioavailability [10]: 10.7%
- Cmax [11]: 618 ng/mL
- C0 [12]: 1660 ng/mL
- AUC(0-inf) [13]: 8010 ng·h/mL
- Vd [14]: 18.7 L/kg
- AUC(0-inf) [15]: 3110 ng·h/mL
- C0 [16]: 1650 ng/mL
- AUC(0-t) [17]: 15000 ng·h/mL
- Vd [18]: 9.4 L/kg
- clearance [19]: 20.1 mL/min/kg
- Vd [20]: 9.4 L/kg
- bioavailability [21]: 23%
- Tmax [22]: 8 h
- C0 [23]: 873 ng/mL
- AUC(0-inf) [24]: 4140 ng·h/mL
- AUC (Canis familiaris): 6470 ng·h/mL
- AUC(0-inf) [25]: 15300 ng·h/mL
- AUC(0-inf) [26]: 8120 ng·h/mL
- half-life [27]: 534 min
- Cmax [28]: 102 ng/mL
